In article PMC3190289 (Clinical and Experimental Gastroenterology, 2011):
Like-named read-outs stand apart in the source and are kept apart here.

Experiments:
[1] = cited from earlier work
[2] = Safety analysis: treatment-emergent adverse events after single doses; type: in vivo, human; settings: healthy subjects; for Incidence of treatment-emergent adverse events: single-dose administration
Outline: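 Open-label two-period crossover in 44 subjects aged 20–54. Each period gave one oral dose after an overnight fast of at least 8 h, with a 60-min postdose fast; washout at least 7 days. All dosed subjects were analysed. A treatment-emergent AE started or worsened after first dose and within 30 days of last dose. Terms were coded to MedDRA 13.1 system organ class and preferred term; the investigator judged relatedness. Results were summarised descriptively per regimen.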

[3] = tested on: intragastric pH; settings: cited from earlier work
[4] = Plasma pharmacokinetics after single oral doses in healthy subjects; type: in vivo, human; settings: for Subjects with detectable plasma concentrations: single oral dose; for AUC values in CYP2C19 poor metabolizers relative to overall means: two CYP2C19 poor metabolizer subjects
[5] = postdose, single dose 60 mg, healthy subjects

Subjects with detectable plasma concentrations ([4]; 12 hours postdose) [%] | Subjects with detectable plasma concentrations ([4]; 16 hours postdose) [%] | Subjects with detectable plasma concentrations ([4]; 24 hours postdose) [%] | AUC values in CYP2C19 poor metabolizers relative to overall means [4] | Time of first peak of mean plasma concentration-time curve [4, 5] | Time of second peak of mean plasma concentration-time curve [4, 5] [h] | SMILES | Increase in bioavailability at steady state ([1]; after five days of once-daily dosing) [fold] | Time of maximum plasma concentrations ([1]; postdose) | Adverse events reported by two or more subjects ([2]; single dose) | Incidence of treatment-emergent adverse events [2] [%] | Percentage of time with intragastric pH > 4 ([3]; 0–24 hours after the same dose (40 mg), ref 10) [%] | Percentage of time with intragastric pH > 4 ([3]; 0–24 hours after the same dose (40 mg), ref 12) [%] | Time of first peak of plasma concentration-time profile ([1]; after administration) [h] | Half-life [1] [h] | Time of second peak of plasma concentration-time profile ([1]; postdose) [h] | Adverse events considered related to the study drug by the investigator ([2]; single dose) | Incidence of flatulence ([2]; single dose) [%] | Incidence of headache ([2]; single dose) [%] | Incidence of joint injury ([2]; single dose) [%] | Percentage of time with intragastric pH > 4 ([3]; 0–24 hours after the same dose (60 mg))
80 | 39 | 9 | substantially higher |  |  | COc1ccc2nc([S@@+]([O-])Cc3ncc(C)c(OC)c3C)[nH]c2c1 [esomeprazole] | ~2.5 | approximately 1.6 hours | No adverse event | 14 | 54 | 52 |  |  |  |  |  |  |  | 
100 | 88 | 63 | substantially higher | approximately 2 hours | ~5 | Cc1c(OCC(F)(F)F)ccnc1C[S@@+]([O-])c1nc2ccccc2[nH]1 [dexlansoprazole] |  |  |  | 21 |  |  | 1 to 2 | 1 to 2 | 4 to 5 | only one adverse event (nausea) | 5 | 9 | 5 | approximately 60%
